Screening results deposited in PubChem by Broad Institute.
E-sel inducer = E-selectin induction in HUVECs, primary screen, imaging, HUVEC, immunofluorescence imaging, single point; P16581; normalized: neutral wells 0, TNF-alpha wells 100; activation, % at 7.58 µM; hit rate 0.37% among 260,000;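 active means mean E-selectin-positive cell signal at least 10% of the positive control, reached in at least 60% of replicates, without over 20% cell loss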
Target sequence (P16581 whole entry, looked up): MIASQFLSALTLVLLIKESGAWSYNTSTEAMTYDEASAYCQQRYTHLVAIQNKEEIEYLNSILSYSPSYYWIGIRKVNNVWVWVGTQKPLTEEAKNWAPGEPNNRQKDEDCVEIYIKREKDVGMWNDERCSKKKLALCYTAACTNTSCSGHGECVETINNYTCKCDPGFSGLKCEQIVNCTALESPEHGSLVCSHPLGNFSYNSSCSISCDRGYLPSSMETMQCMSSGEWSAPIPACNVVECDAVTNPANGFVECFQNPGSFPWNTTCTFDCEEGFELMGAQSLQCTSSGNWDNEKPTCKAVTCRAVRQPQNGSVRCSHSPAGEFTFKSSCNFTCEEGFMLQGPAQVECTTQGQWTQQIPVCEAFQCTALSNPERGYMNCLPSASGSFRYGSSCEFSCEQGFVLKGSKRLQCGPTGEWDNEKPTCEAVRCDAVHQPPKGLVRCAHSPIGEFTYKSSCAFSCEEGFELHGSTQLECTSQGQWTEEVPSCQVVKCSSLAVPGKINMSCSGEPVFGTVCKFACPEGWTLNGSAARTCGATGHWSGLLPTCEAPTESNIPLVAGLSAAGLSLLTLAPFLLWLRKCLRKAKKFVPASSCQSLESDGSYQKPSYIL
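material = human umbilical vein endothelial cells (HUVEC), E-selectin induction | quantity = 3,000 cells/well | medium = EGM-2 growth medium on 0.1% gelatin-coated wells | technique = immunofluorescence imaging | read-out basis = % PE-positive cells | control set = TNF-alpha positive control, DMSO neutral control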
Hits are given with their value. The entries come from a sample that favours hits as a whole.

Results for O=C(COC(=O)/C=C/c1ccc(Cl)cc1)NC1CCCC1 ?
E-sel inducer: inactive

What do the screens show for `CCn1c(=O)c2cc(C(=O)NCC(OC)OC)sc2c2ccccc21`?
E-sel inducer: 65.6

How did COCC#Cc1ccc([C@H]2[C@H]3CN(C(=O)CN4CCOCC4)CC(=O)N3[C@H]2CO)cc1 do in these assays?
E-sel inducer: inactive

Results for C[C@H](CO)N1C[C@H](C)[C@H](CN(C)S(C)(=O)=O)OCCCC[C@H](C)Oc2ccc(NC(=O)CCCN(C)C)cc2C1=O ?
E-sel inducer: inactive

What do the screens show for `CCCC#Cc1ccc2c(c1)O[C@@H](CN(C)S(=O)(=O)c1cccc(OC)c1)[C@@H](C)CN([C@@H](C)CO)S2(=O)=O`?
E-sel inducer: 97.8

Results for C/C=C/c1ccc2c(c1)O[C@H](CN(C)C(=O)c1ccncc1)[C@H](C)CN([C@@H](C)CO)S2(=O)=O ?
E-sel inducer: inactive

What do the screens show for `C[C@@H]1CN([C@H](C)CO)C(=O)c2cc(NC(=O)Nc3ccc(F)cc3)ccc2O[C@@H]1CN(C)S(=O)(=O)c1cccs1`?
E-sel inducer: inactive

How did C[C@@H]1CN([C@H](C)CO)C(=O)c2cc(NC(=O)Nc3cccc4ccccc34)ccc2O[C@H]1CN(C)C(=O)NC1CCCCC1 do in these assays?
E-sel inducer: inactive

How did COC(=O)c1cc2c(cc1Cl)N1CCCCCC1=NS2(=O)=O do in these assays?
E-sel inducer: inactive

How did C[C@H](CO)N1C[C@H](C)[C@@H](CN(C)Cc2ccc3c(c2)OCO3)Oc2ccc(NC(=O)Cn3cnnn3)cc2C1=O do in these assays?
E-sel inducer: inactive

How did O=C(C[C@@H]1C=C[C@H](NC(=O)CN2CCOCC2)[C@H](CO)O1)NC1CCCCC1 do in these assays?
E-sel inducer: inactive

How did O=C(C1CC1)N1CC(=O)N2[C@@H](CO)[C@@H](c3ccc(Br)cc3)[C@@H]2C1 do in these assays?
E-sel inducer: inactive

How did CS(=O)(=O)NNC(=O)c1csc(Cc2c(Cl)sc3ccc(Cl)cc23)n1 do in these assays?
E-sel inducer: 63

What do the screens show for `CC(C)CC#Cc1ccc2c(c1)O[C@@H](CN(C)C(=O)c1ccccc1)[C@H](C)CN([C@@H](C)CO)S2(=O)=O`?
E-sel inducer: inactive

What do the screens show for `Cc1cc2cc(CNC(=O)NC3CCCCC3)ccc2n1C`?
E-sel inducer: inactive

How did CCC(=O)N(C)C[C@H]1[C@@H](c2ccc(-c3cccnc3)cc2)[C@@H](CO)N1C(C)=O do in these assays?
E-sel inducer: inactive

Results for CN(C)CC(=O)N[C@@H]1CC[C@@H](CCn2cc(CN(C)C)nn2)O[C@H]1CO ?
E-sel inducer: inactive

What do the screens show for `C/C=C/c1ccc([C@@H]2[C@@H](CN(CC)C(C)=O)N(S(C)(=O)=O)[C@H]2CO)cc1`?
E-sel inducer: inactive

Results for CO[C@@H]1CN(C)C(=O)c2ccc(NS(=O)(=O)C3CCCCC3)cc2OC[C@@H](C)NC[C@@H]1C ?
E-sel inducer: inactive

What do the screens show for `COc1cccc(S(=O)(=O)N(C)C[C@@H]2OCc3cn(nn3)CCCC(=O)N([C@H](C)CO)C[C@@H]2C)c1`?
E-sel inducer: inactive

How did COc1cccc(CNC(=O)c2cc3c(c(-c4cccc(-c5ccc(C#N)cc5)c4)n2)[C@H](CCO)N([S@@](=O)C(C)(C)C)C3)c1 do in these assays?
E-sel inducer: 60

Results for CCCC#Cc1ccc2c(c1)O[C@H](CN(C)S(=O)(=O)c1cccc(OC)c1)[C@@H](C)CN([C@H](C)CO)S2(=O)=O ?
E-sel inducer: inactive

How did Cc1noc(C)c1NC(=O)N(C)C[C@@H]1Oc2ccc(NC(=O)Nc3ccc(C(F)(F)F)cc3)cc2CC(=O)N([C@H](C)CO)C[C@@H]1C do in these assays?
E-sel inducer: inactive

Results for Nc1ccn(CC(=O)NCc2ccc3c(c2)OCO3)c(=O)n1 ?
E-sel inducer: inactive

Results for C[C@H](CO)N1C[C@H](C)[C@H](CN(C)CC2CC2)Oc2cc(C#Cc3ccccc3)ccc2S1(=O)=O ?
E-sel inducer: inactive

How did CNC[C@H]1OCCCC[C@@H](C)Oc2ccc(NC(=O)Cc3ccccc3)cc2C(=O)N([C@H](C)CO)C[C@H]1C do in these assays?
E-sel inducer: inactive

How did C[C@H](CO)N1C[C@H](C)[C@H](CN(C)CC2CC2)Oc2c(NC(=O)C3CC3)cccc2C1=O do in these assays?
E-sel inducer: 64

Results for CCCC#Cc1ccc2c(c1)O[C@@H](CN(C)S(=O)(=O)c1cccc(OC)c1)[C@H](C)CN([C@H](C)CO)S2(=O)=O ?
E-sel inducer: inactive

What do the screens show for `O=C1CN(Cc2ccc(F)cc2)C[C@@H]2[C@H](c3ccc(-c4ccccc4)cc3)[C@H](CO)N12`?
E-sel inducer: inactive

How did O=C(C[C@H]1CC[C@@H](NC(=O)Nc2ccccc2)[C@@H](CO)O1)NCc1cccc(F)c1 do in these assays?
E-sel inducer: inactive

How did C[C@H]1CN([C@@H](C)CO)C(=O)c2cc(NC(=O)Cc3cn(C)c4ccccc34)ccc2O[C@H]1CN(C)Cc1ccc2c(c1)OCO2 do in these assays?
E-sel inducer: inactive

What do the screens show for `C[C@@H]1CN([C@@H](C)CO)C(=O)c2cccc(NC(=O)Nc3ccc(F)cc3)c2O[C@H]1CN(C)Cc1ccncc1`?
E-sel inducer: inactive

Results for Cc1cc(NC(=O)CCC(=O)N(c2ccc(F)cc2)C(C(=O)NC2CCCC2)c2ccccc2)no1 (configuration not stated) ?
E-sel inducer: inactive

What do the screens show for `COc1cccc(CNC(=O)C[C@H]2C=C[C@H](NC(=O)C3CCOCC3)[C@@H](CO)O2)c1`?
E-sel inducer: inactive

How did CCc1ccc(NC(=O)C(C)OC(=O)c2ccc(N3CCCC3)c([N+](=O)[O-])c2)cc1 (configuration not stated) do in these assays?
E-sel inducer: 26.4

Results for C[C@@H]1CN([C@@H](C)CO)C(=O)c2cc(NC(=O)c3ccncc3)ccc2O[C@H]1CN(C)C(=O)Nc1ccc(F)cc1 ?
E-sel inducer: inactive

Results for CC(C)n1c2ccccc2c2cc([N+](=O)[O-])ccc21 ?
E-sel inducer: inactive

Results for C[C@@H]1CN([C@@H](C)CO)C(=O)Cc2cc(NC(=O)Cc3cn(C)c4ccccc34)ccc2O[C@H]1CN(C)Cc1ccc(C(F)(F)F)cc1 ?
E-sel inducer: 61

What do the screens show for `Cc1ccccc1CN1CCN(S(=O)(=O)c2ccc(Cl)s2)CC1`?
E-sel inducer: 290.4

Results for O=C(COc1cc2oc(=O)c3c(c2cc1Cl)CCC3)NCCN1CCOCC1 ?
E-sel inducer: inactive

Results for CCCNC(=O)N(C)C[C@@H]1Oc2cc(-c3cncnc3)ccc2S(=O)(=O)N([C@H](C)CO)C[C@@H]1C ?
E-sel inducer: inactive

Results for C[C@@H]1CN([C@@H](C)CO)C(=O)c2cc(NC(=O)Nc3ccc(C(F)(F)F)cc3)ccc2O[C@@H](C)CCCCO[C@H]1CN(C)C(=O)Nc1ccccc1 ?
E-sel inducer: inactive

How did COc1cc(C(=O)NCC(=O)NNC(=O)C2COc3ccccc3O2)cc(OC)c1OC (configuration not stated) do in these assays?
E-sel inducer: 152

What do the screens show for `Cc1ccccc1CCN1CCCC(CN(C)C(=O)C(=O)c2ccco2)C1` (configuration not stated)?
E-sel inducer: inactive

Results for O=C(C[C@H]1CC[C@H]2[C@@H](COC[C@@H](O)CN2Cc2ccccc2F)O1)NC1CCC1 ?
E-sel inducer: inactive
